Results reported in ChEMBL document CHEMBL6134765, “Rapid identification of novel indolylarylsulfone derivatives as potent HIV-1 NNRTIs via miniaturized CuAAC click-chemistry-based combinatorial libraries” (RSC Med Chem, 2025).
Each block holds one compound with its values, some of them ahead of it.

How the values were obtained:
[1] = biological target: Human immunodeficiency virus type 1 reverse transcriptase (Human immunodeficiency virus 1) (UniProt Q72547); test: Inhibition of recombinant HIV-1 reverse transcriptase at 0.66 mM incubated for 1 hr by ELISA relative to control
Outline: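 Each library compound was tested directly as the crude click mixture (diluted in DMSO to 2 mM per well) against HIV-1 RT at 0.66 mM, using an ELISA-based RT kit following the kit protocol. Blank controls held DMSO, TBTA, CuSO4·5H2O and sodium ascorbate. Inhibition is expressed as a percentage.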

[2] = Cytotoxicity against human MT4 cells assessed as reduction in cell viability incubated for 5 days by MTT assay; assay type: toxicity, cell-based; conditions: time 5 day
Outline: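 Mock-infected MT-4 cultures were read by MTT for cell viability. CC50 is the concentration that reduces viability by 50%.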

[3] = tested on: Human immunodeficiency virus 1; test: Antiviral activity against HIV-1 harboring RES056 mutant infected in human MT4 cells assessed as inhibition of virus induced cytotoxicity incubated for 5 days by spectrophometry based MTT assay; assay type: functional, organism-based; conditions: Human immunodeficiency virus 1, MT4, 120 h
Outline: (§1)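 MT-4 cells (from Dr. N. Yamamoto, Yamaguchi University) infected with single-mutant (L100I, K103N, Y181C, Y188L, E138K) or double-mutant (F227L/V106A; RES056 = K103N/Y181C) HIV-1 strains. Protection against virus-induced cytotoxicity was read by the MTT method. EC50 is the concentration giving 50% protection of the cell cultures.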

[4] = tested on: Human immunodeficiency virus 1; test: Antiviral activity against HIV-1 harboring F227L/V106A double mutant infected in human MT4 cells assessed as inhibition of virus induced cytotoxicity incubated for 5 days by spectrophometry based MTT assay; assay type: functional, organism-based; conditions: Human immunodeficiency virus 1, MT4, 120 h; outline: as §1
[5] = Selectivity index, ratio of CC50 for cytotoxicity against human MT4 cells to EC50 for antiviral activity against wild-type HIV-1 IIIB infected in human MT4 cells; assay type: toxicity, cell-based; conditions: read-out: Ratio CC50/EC50
Outline: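 Selectivity index is calculated as CC50 (mock-infected MT-4, MTT) divided by EC50 (HIV-1 IIIB protection of MT-4, MTT).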

[6] = tested on: Human immunodeficiency virus 1; test: Antiviral activity against HIV-1 harboring Y188L mutant infected in human MT4 cells assessed as inhibition of virus induced cytotoxicity incubated for 5 days by spectrophometry based MTT assay; assay type: functional, organism-based; conditions: Human immunodeficiency virus 1, MT4, 120 h; outline: as §1
[7] = tested on: Human immunodeficiency virus 1; test: Antiviral activity against HIV-1 harboring K103N mutant infected in human MT4 cells assessed as inhibition of virus induced cytotoxicity incubated for 5 days by spectrophometry based MTT assay; assay type: functional, organism-based; conditions: Human immunodeficiency virus 1, MT4, 120 h; outline: as §1
[8] = tested on: Human immunodeficiency virus 1; test: Antiviral activity against HIV-1 harboring Y181C mutant infected in human MT4 cells assessed as inhibition of virus induced cytotoxicity incubated for 5 days by spectrophometry based MTT assay; assay type: functional, organism-based; conditions: Human immunodeficiency virus 1, MT4, 120 h; outline: as §1
[9] = tested on: Human immunodeficiency virus 1; test: Antiviral activity against HIV-1 harboring L100I mutant infected in human MT4 cells assessed as inhibition of virus induced cytotoxicity incubated for 5 days by spectrophometry based MTT assay; assay type: functional, organism-based; conditions: Human immunodeficiency virus 1, MT4, 120 h; outline: as §1
[10] = tested on: Human immunodeficiency virus 1; test: Antiviral activity against HIV-1 harboring E138K mutant infected in human MT4 cells assessed as inhibition of virus induced cytotoxicity incubated for 5 days by spectrophometry based MTT assay; assay type: functional, organism-based; conditions: Human immunodeficiency virus 1, MT4, 120 h; outline: as §1
[11] = tested on: Human immunodeficiency virus 1; test: Antiviral activity against wild-type HIV-1 IIIB infected in human MT4 cells incubated for 5 days by spectrophometry based MTT assay; assay type: functional, organism-based; conditions: Human immunodeficiency virus 1, IIIB, MT4, 120 h
Outline: (§2)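 MTT protection assay in MT-4 cells infected with HIV-1 IIIB or HIV-2 ROD. EC50 is the compound concentration giving 50% protection of the cultures against virus-induced cytotoxicity.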

[12] = tested on: Human immunodeficiency virus 2; test: Antiviral activity against HIV-2 ROD infected in human MT4 cells incubated for 5 days by spectrophotometry based MTT assay; assay type: functional, organism-based; conditions: Human immunodeficiency virus 2, ROD, MT4, 120 h; outline: as §2

Compound: Cc1cc(C)cc(S(=O)(=O)c2c(C(=O)NCc3cn(Cc4ccc(C#N)cc4)nn3)[nH]c3ccc(Cl)cc23)c1
inhibition [1]: < 85%

Compound: Cc1cc(C)cc(S(=O)(=O)c2c(C(=O)NCc3cn(-c4cc5ccccc5s4)nn3)[nH]c3ccc(Cl)cc23)c1
inhibition [1]: < 85%

Compound: Cc1cccc(Cn2cc(CNC(=O)c3[nH]c4ccc(Cl)cc4c3S(=O)(=O)c3cc(C)cc(C)c3)nn2)c1
inhibition [1]: < 85%

Compound: Cc1cc(C#N)cc(C)c1Oc1nc(Nc2ccc(C#N)cc2)nc(N)c1Br [ETRAVIRINE]
CC50 at 120 h [2]: > 6330 nM
EC50 [3]: 38 nM
EC50 [4]: 18 nM
selectivity ratio [5]: > 1640

Compound: Nc1ccn([C@@H]2CS[C@H](CO)O2)c(=O)n1 [LAMIVUDINE]
CC50 at 120 h [2]: > 87200 nM
selectivity ratio [5]: > 17
EC50 [6]: 3560 nM

Compound: Cc1cc(C)cc(S(=O)(=O)c2c(C(=O)NCc3cn(Cc4ccc5ccccc5c4)nn3)[nH]c3ccc(Cl)cc23)c1
inhibition [1]: < 85%

Compound: Cc1cc(C)cc(S(=O)(=O)c2c(C(=O)NCc3cn(Cc4cccc([N+](=O)[O-])c4)nn3)[nH]c3ccc(Cl)cc23)c1
CC50 at 120 h [2]: > 216000 nM
EC50 [3]: > 216000 nM
EC50 [7]: 2840 nM
EC50 [4]: 9410 nM
selectivity ratio [5]: > 939
EC50 [8]: 3040 nM
inhibition [1]: > 85%
EC50 [6]: 152000 nM
EC50 [9]: 1900 nM
EC50 [10]: 1300 nM
EC50 [11]: 230 nM
EC50 [12]: > 216000 nM

Compound: Cc1ccnc2c1NC(=O)c1cccnc1N2C1CC1 [NEVIRAPINE]
CC50 at 120 h [2]: > 15000 nM
EC50 [3]: > 15000 nM
EC50 [4]: ≥ 5410 nM
selectivity ratio [5]: > 92
EC50 [6]: ≥ 7700 nM

Compound: Cc1cc(C)cc(S(=O)(=O)c2c(C(=O)NCc3cn(CC(=O)N4CCCC4)nn3)[nH]c3ccc(Cl)cc23)c1
inhibition [1]: < 85%

Compound: Cc1cc(C)cc(S(=O)(=O)c2c(C(=O)NCc3cn([C@H]4C[C@H](n5cc(C)c(=O)[nH]c5=O)O[C@@H]4CO)nn3)[nH]c3ccc(Cl)cc23)c1 (single isomer, unassigned)
inhibition [1]: < 85%

Compound: Cc1cc(C)cc(S(=O)(=O)c2c(C(=O)NCc3cn(Cc4cccc5ccccc45)nn3)[nH]c3ccc(Cl)cc23)c1
CC50 at 120 h [2]: > 214000 nM
EC50 [3]: 113000 nM
EC50 [7]: 700 nM
EC50 [4]: 1990 nM
selectivity ratio [5]: > 3510
EC50 [8]: 620 nM
inhibition [1]: > 85%
EC50 [6]: 25000 nM
EC50 [9]: 300 nM
EC50 [10]: 240 nM
EC50 [11]: 61 nM
EC50 [12]: > 214000 nM

Next, values leading:

inhibition [1]: < 85%
Compound: Cc1cc(C)cc(S(=O)(=O)c2c(C(=O)NCc3cn(-c4ccc(C(=O)O)cc4)nn3)[nH]c3ccc(Cl)cc23)c1

inhibition [1]: < 85%
Compound: Cc1cc(C)cc(S(=O)(=O)c2c(C(=O)NCc3cn(CC(=O)NC4CC4)nn3)[nH]c3ccc(Cl)cc23)c1

inhibition [1]: < 85%
Compound: Cc1ccc(Cn2cc(CNC(=O)c3[nH]c4ccc(Cl)cc4c3S(=O)(=O)c3cc(C)cc(C)c3)nn2)cc1

inhibition [1]: < 85%
Compound: Cc1cc(C)cc(S(=O)(=O)c2c(C(=O)NCc3cn(Cc4ccccc4C)nn3)[nH]c3ccc(Cl)cc23)c1

inhibition [1]: < 85%
Compound: Cc1cc(C)cc(S(=O)(=O)c2c(C(=O)NCc3cn(CC(=O)Nc4ccccc4)nn3)[nH]c3ccc(Cl)cc23)c1

inhibition [1]: < 85%
Compound: COc1ccccc1Cn1cc(CNC(=O)c2[nH]c3ccc(Cl)cc3c2S(=O)(=O)c2cc(C)cc(C)c2)nn1

inhibition [1]: < 85%
Compound: COC(=O)c1cccc(-n2cc(CNC(=O)c3[nH]c4ccc(Cl)cc4c3S(=O)(=O)c3cc(C)cc(C)c3)nn2)c1

inhibition [1]: < 85%
Compound: Cc1cc(C)cc(S(=O)(=O)c2c(C(=O)NCc3cn(Cc4ccc(S(N)(=O)=O)cc4)nn3)[nH]c3ccc(Cl)cc23)c1
